Our source for the Ki values is ChEMBL document CHEMBL1131238, “Investigation of the N-substituent conformation governing potency and mu receptor subtype-selectivity in (+)-(3R, 4R)-dimethyl-4-(3-hydroxyphenyl)piperidine opioid antagonists” (J Med Chem, 1998).

Structures are written as SMILES.

Broadly, the Ki is a measure of affinity in units of concentration, obtained from inhibition or displacement. Higher therefore signals a looser hold on the target.

For experiment [1], the target named is T1, Kappa-type opioid receptor (Cavia porcellus, UniProt P41144). Description: The compound was tested for antagonist activity by selective inhibition of [35S]GTP-gamma-S, binding in Guinea pig caudate stimulated by U69,593 to Opioid receptor kappa 1. It is filed as functional. Background: Binding of GTPγS marks nucleotide exchange on a G protein.
T1 sequence (P41144 whole entry): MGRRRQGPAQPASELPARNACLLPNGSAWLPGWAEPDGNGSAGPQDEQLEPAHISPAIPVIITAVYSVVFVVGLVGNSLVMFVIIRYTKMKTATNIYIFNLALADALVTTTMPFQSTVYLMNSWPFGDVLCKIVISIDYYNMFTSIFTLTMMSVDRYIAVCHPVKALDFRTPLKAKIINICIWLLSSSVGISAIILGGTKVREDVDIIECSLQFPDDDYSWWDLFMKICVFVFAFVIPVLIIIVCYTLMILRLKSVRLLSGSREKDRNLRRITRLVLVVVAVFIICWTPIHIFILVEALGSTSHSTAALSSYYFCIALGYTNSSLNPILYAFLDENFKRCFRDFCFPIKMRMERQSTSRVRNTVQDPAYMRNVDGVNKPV
Experiment [2] deals with T1, Kappa-type opioid receptor. Description: Inhibition of [3H]U-69593 binding to Opioid receptor kappa 1 of guinea pig membranes.
Experiment [3] addresses Mu-type opioid receptor (Cavia porcellus, UniProt P97266). Description: The compound was tested for antagonist activity by selective inhibition of [35S]GTP-gamma-S, binding to Opioid receptor mu 1 in Guinea pig caudate stimulated by DAMGO[mu]. It is filed as functional. In outline: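 Guinea pig caudate putamen membranes (10 μg/tube) in 50 mM Tris-HCl pH 7.7, 0.1% BSA. Final: 100 mM NaCl, 5 mM MgCl2, 1 mM EDTA, 1 mM DTT, 100 μM GDP, 0.05–0.1 nM [35S]GTP-γ-S, agonist 500 nM or 10 μM, ≥10 antagonist concentrations; 4 h, filtration.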

Experiment [4] deals with Delta-type opioid receptor (Rattus norvegicus, UniProt P33533). Description: Inhibition of [3H]-DADLE binding to Opioid receptor delta 1 of rat brain membranes. It is filed as cell membranes, Membrane.
Chain of Delta-type opioid receptor (P33533 whole entry): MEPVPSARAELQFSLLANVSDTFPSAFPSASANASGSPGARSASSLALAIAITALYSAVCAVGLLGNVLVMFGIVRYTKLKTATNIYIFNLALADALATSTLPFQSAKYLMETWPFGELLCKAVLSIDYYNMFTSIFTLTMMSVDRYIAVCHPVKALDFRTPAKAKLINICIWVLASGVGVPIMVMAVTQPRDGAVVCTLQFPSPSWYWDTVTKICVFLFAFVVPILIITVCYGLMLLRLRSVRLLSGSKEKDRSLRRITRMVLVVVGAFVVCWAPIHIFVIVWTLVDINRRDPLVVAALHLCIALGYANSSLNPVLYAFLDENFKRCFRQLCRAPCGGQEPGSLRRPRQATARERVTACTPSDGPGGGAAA
Experiment [5] concerns the target Mu-type opioid receptor (Rattus norvegicus, UniProt P33535). Description: Inhibition of [3H]DAMGO binding to Opioid receptor mu 1 of rat brain membranes. It is filed as cell membranes, Membrane.

Chain of Mu-type opioid receptor (Rattus norvegicus, UniProt P33535) (P33535 whole entry): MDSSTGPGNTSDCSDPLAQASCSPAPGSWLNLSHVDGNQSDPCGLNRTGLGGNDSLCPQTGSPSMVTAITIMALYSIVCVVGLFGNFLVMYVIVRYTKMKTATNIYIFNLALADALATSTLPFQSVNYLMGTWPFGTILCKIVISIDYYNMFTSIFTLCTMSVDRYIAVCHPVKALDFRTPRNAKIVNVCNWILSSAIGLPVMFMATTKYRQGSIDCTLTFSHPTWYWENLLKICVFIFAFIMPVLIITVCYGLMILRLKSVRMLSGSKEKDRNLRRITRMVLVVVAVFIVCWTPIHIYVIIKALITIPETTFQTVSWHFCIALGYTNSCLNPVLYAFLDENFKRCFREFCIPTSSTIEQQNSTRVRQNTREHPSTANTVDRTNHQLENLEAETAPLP
Chain of Mu-type opioid receptor (Cavia porcellus, UniProt P97266) (P97266 whole entry): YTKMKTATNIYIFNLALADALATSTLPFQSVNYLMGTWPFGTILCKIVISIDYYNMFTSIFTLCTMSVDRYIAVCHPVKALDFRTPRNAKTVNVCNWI

`Cc1ccccc1/C=C/CN1CC[C@@](C)(c2cccc(O)c2)[C@@H](C)C1`: the Ki in experiment [1] was 0.17 nM; in experiment [2], 38.9 nM; at Mu-type opioid receptor [3] it was 0.013 nM; in experiment [4], 142 nM; at Mu-type opioid receptor [5], 0.86 nM.
Take `C[C@H]1CN(C2CCCC(O)C2)CC[C@@]1(C)c1cccc(O)c1` (stereo partly drawn): the Ki in experiment [2] was 1150 nM; in experiment [4], over 7300 nM.
In the case of `C[C@H]1CN(C2CCCCC2)CC[C@@]1(C)c1cccc(O)c1`, the results for the Ki (in experiment [2]; in experiment [4]; on Mu-type opioid receptor [5]) were 315 nM, over 7300 nM and 1280 nM, respectively.
In the same order, the values of `C[C@H]1CN(Cc2cc3ccccc3s2)CC[C@@]1(C)c1cccc(O)c1` are over 690 nM, 1580 nM and 21.2 nM.
In the same order, the values of `C[C@H]1CN(C2CCCC(O)(c3ccccc3)C2)CC[C@@]1(C)c1cccc(O)c1` (stereo partly drawn) are 674 nM, over 7300 nM and 203 nM.
On to `C[C@H]1CN(CC[C@H](O)C2CCCCC2)CC[C@@]1(C)c1cccc(O)c1`, for which the Ki turned out to be 0.33 nM in experiment [1]; 28 nM in experiment [2]; 0.021 nM at Mu-type opioid receptor [3]; 198 nM in experiment [4]; 0.32 nM on Mu-type opioid receptor [5].
In the case of `C[C@H]1CN(C/C=C/c2ccccc2)CC[C@@]1(C)c1cccc(O)c1`, the Ki in experiment [1] worked out at 1.04 nM; in experiment [2], 122 nM; at Mu-type opioid receptor [3], 0.039 nM; in experiment [4] it was 322 nM; at Mu-type opioid receptor [5] it was 0.74 nM.
With `C[C@H]1CN(C[C@@H]2C[C@H]2c2ccccc2)CC[C@@]1(C)c1cccc(O)c1`, the figures for the Ki (in experiment [2]; in experiment [4]; at Mu-type opioid receptor [5]) were 81.8 nM, 709 nM and 1.75 nM, respectively.
With `C[C@H]1CN(Cc2cc3ccccc3o2)CC[C@@]1(C)c1cccc(O)c1`, the values for the Ki (in experiment [2]; in experiment [4]; on Mu-type opioid receptor [5]) were over 690 nM, 1450 nM and 22.2 nM, respectively.
In the same order, the values of `C[C@H]1CN(C/C=C\c2ccccc2)CC[C@@]1(C)c1cccc(O)c1` are 298 nM, 931 nM and 11.4 nM.
Take `C[C@H]1CN(C/C=C/c2ccccc2Cl)CC[C@@]1(C)c1cccc(O)c1`: the Ki in experiment [1] turned out to be 0.567 nM; in experiment [2], 35.8 nM; at Mu-type opioid receptor [3], 0.026 nM; in experiment [4], 168 nM; on Mu-type opioid receptor [5], 1.12 nM.
On to `C[C@H]1CN(C2CCCC2)CC[C@@]1(C)c1cccc(O)c1`, for which the inhibition constant (Ki) in experiment [2] was 199 nM; in experiment [4], over 7300 nM; on Mu-type opioid receptor [5] it was 444 nM.
